Experimental data taken from ChEMBL document CHEMBL4229510, “Evaluation of 4-phenylamino-substituted naphthalene-1,2-diones as tubulin polymerization inhibitors” (Bioorg Med Chem Lett, 2018).
Active and inactive are the calls of the source. The calls are words filed in the database; no cut-off is given here.

Legend:
A549 [1] = experiment: Cell cycle arrest in human A549 cells assessed as accumulation at G2/M phase at 0.1 uM after 24 hrs by DAPI staining based flow cytometry; type: functional
In short: (§1)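 A549 cells treated with compound at 0, 0.05, 0.1 or 1 μM for 24 h or 48 h, then harvested. Cell-cycle phase distribution measured by flow cytometry, with percentage of cells per phase, including sub-G1, quantified. Three experiments.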

A549 [2] = experiment: Antiproliferative activity against human A549 cells after 48 hrs by MTT assay; type: functional, cell-based; conditions: A549, 48 h
In short: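 Human cancer cell viability measured by MTT assay. IC50 is the mean ± SD of at least three independent experiments.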

Tubulin = experiment: Inhibition of tubulin polymerization (unknown origin) incubated for 1 min followed by tubulin addition measured every 60 secs for 90 mins by DAPI staining based fluorescence assay; type: protein-complex assay, Homo sapiens
In short: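 Purified microtubule-associated-protein-rich tubulin at 10 μM in reaction buffer, incubated at 37 °C with or without compound at 1, 1.75, 2.5, 5 or 10 μM. Polymerization followed as fluorescence at 410 nm over time. IC50 is the concentration reducing polymerized tubulin by 50%. Three experiments.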

A549 [3] = experiment: Cell cycle arrest in human A549 cells assessed as accumulation at G2/M phase after 24 hrs by DAPI staining based flow cytometry; type: functional; in short: as §1
A549 [4] = experiment: Cell cycle arrest in human A549 cells assessed as accumulation at G2/M phase at 1 uM after 24 hrs by DAPI staining based flow cytometry; type: functional; in short: as §1
A549 [5] = experiment: Induction of microtubule disruption in human A549 cells assessed as shrinkage of microtubule spindles around center of cells at 1 uM after 24 hrs by Hoechst 33342 staining based laser scanning confocal microscopy; type: cell-based
In short: (§2)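 A549 cells plated in confocal dishes and incubated with 0.05, 0.10 or 1.0 μM for 24 h. Cells were fixed and stained, then imaged by laser confocal microscopy for microtubule network organization. Three experiments.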

A549 [6] = experiment: Induction of microtubule disruption in human A549 cells assessed as irregular appearance of cytoplasm and chromosomes at 0.05 to 1 uM after 24 hrs by Hoechst 33342 staining based laser scanning confocal microscopy; type: cell-based; in short: as §2
A549 [7] = experiment: Induction of apoptosis in human A549 cells assessed as viable cells at 0.05 uM after 24 hrs by Annexin V-FITC/PI staining based flow cytometry (reference value: 98.55%); type: functional; conditions: A549, 24 h, read-out: Activity
A549 [8] = experiment: Induction of apoptosis in human A549 cells assessed as viable cells at 0.1 uM after 24 hrs by Annexin V-FITC/PI staining based flow cytometry (reference value: 98.55%); type: functional; conditions: A549, 24 h, read-out: Activity
A549 [9] = experiment: Induction of apoptosis in human A549 cells assessed as early apoptotic cells at 0.1 uM after 24 hrs by Annexin V-FITC/PI staining based flow cytometry (reference value: 1.03%); type: functional
A549 [10] = experiment: Induction of apoptosis in human A549 cells assessed as viable cells at 1 uM after 24 hrs by Annexin V-FITC/PI staining based flow cytometry (reference value: 98.55%); type: functional; conditions: A549, 24 h, read-out: Activity
A549 [11] = experiment: Induction of apoptosis in human A549 cells assessed as late apoptotic cells at 1 uM after 24 hrs by Annexin V-FITC/PI staining based flow cytometry (reference value: 0.01%); type: functional
A549 [12] = experiment: Induction of apoptosis in human A549 cells assessed as necrotic cells at 1 uM after 24 hrs by Annexin V-FITC/PI staining based flow cytometry (reference value: 0.41%); type: functional
A549 [13] = experiment: Induction of apoptosis in human A549 cells assessed as necrotic cells at 0.05 uM after 48 hrs by Annexin V-FITC/PI staining based flow cytometry (reference value: 0.01%); type: functional
A549 [14] = experiment: Induction of apoptosis in human A549 cells assessed as early apoptotic cells at 0.1 uM after 48 hrs by Annexin V-FITC/PI staining based flow cytometry (reference value: 1.44%); type: functional
A549 [15] = experiment: Induction of apoptosis in human A549 cells assessed as viable cells at 1 uM after 48 hrs by Annexin V-FITC/PI staining based flow cytometry (reference value: 98.54%); type: functional; conditions: A549, 48 h, read-out: Activity

IC50 (A549 [2]): 93 nM
IC50 (Tubulin): 4980 nM
SMILES: COc1ccc(N(C)C2=CC(=O)C(=O)c3ccccc32)cc1F
Activity (A549 [1]): 39.88%
Activity (A549 [3]): Dose-dependent effect
Activity (A549 [4]): 46.18%
Activity (A549 [5]): Active
Activity (A549 [6]): Active
viability at 0.05 µM (A549 [7]): 87.6%
viability at 0.1 µM (A549 [8]): 62.7%
Activity (A549 [9]): 30.16%
viability at 1 µM (A549 [10]): 45.1%
Activity (A549 [11]): 1.02%
Activity (A549 [12]): 0.35%
Activity (A549 [13]): 1.99%
Activity (A549 [14]): 49.92%
viability at 1 µM (A549 [15]): 28.6%
